Reference: ChEMBL document CHEMBL4825662 (J Med Chem, 2021)
pEC50, pIC50: −log10 of the molar value. Converted amounts (≈) assume the structure as drawn. The source made the active and inactive calls. The calls are words filed in the database; no cut-off is given here.

Assays:
[1] = Antiviral activity against Respiratory syncytial virus B by Plaque reduction assay; format: functional
How it was run: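 RSV A and B laboratory strains and low-passage clinical isolates were used to infect Vero or HepG2 cultures for 48 h with compound at 0.01 nM to 100 μM. Plaques were then detected by immunostaining.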

[2] = Cmax in Sprague-Dawley rat at 5 mg/kg, po administered via gavage measured after 0.02 to 24 hrs by tandem liquid chromatography/mass spectrometry; format: ADME, organism-based; set-up: route oral, dose 5 mg/kg, time upper 24 hrs, time lower 0.02 hrs; conditions: in vivo
How it was run: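 Male Sprague–Dawley rats weighing 200–250 g, 3 per route, were used. The i.v. bolus was 1 mg/kg at 1 mg/mL in 40:60 dimethylacetamide/saline. Oral gavage doses were 5 or 10 mg/kg at 5 mg/mL in 1% methyl cellulose with 0.1% Tween 80. Heparinized blood was taken at 0.02–24 h (ten time points). Plasma was analyzed by LC-MS/MS after acetonitrile precipitation.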

Human orthopneumovirus [3] = assay: Antiviral activity against Respiratory syncytial virus A Memphis 37b infected in human assessed as reduction in AUC of total symptom score at 200 to 350 mg administered twice daily administered for 5 days; format: functional, organism-based; conditions: dose 200-350 mg, time 5.0 day
How it was run: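 Phase 2a challenge study in healthy adults aged 18–45 with low serum RSV-specific antibodies, inoculated on day 0 with about 4 log10 PFU RSV-A Memphis 37b. After infection was confirmed, subjects were randomised to three equal groups: drug at 200 or 350 mg, or placebo, twice daily for 5 days. Read-out was AUC of total symptom score versus placebo.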

Salmonella typhimurium = assay: Genotoxicity in Salmonella typhimurium by Ames test; format: functional, organism-based; conditions: Salmonella enterica subsp. enterica serovar Typhimurium
Human orthopneumovirus [4] = assay: (§1) Antiviral activity against Respiratory syncytial virus A2 infected in Balb/C mouse assessed as reduction in viral titers in lung homogenates at 50 mg/kg, po treated 2 hrs prior to viral infection followed by compound redosing at 24 hrs and measured after 5 days post infection by plaque assay relative to control; format: functional, human respiratory syncytial virus; set-up: scale not given: the % may be the effect or the level left
How it was run: (§2)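 Female Balb/C mice aged 7–8 weeks, 6 per group, received two oral doses 2 h before and 24 h after intranasal inoculation with 5 × 10⁶ pfu of RSV A2. Mice were euthanized on day 5. Lung homogenate titers were determined by plaque assay on Vero cells and expressed as a percentage of the control group.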

Human orthopneumovirus [5] = assay: as §1, with “1” for “50”; format: functional, human respiratory syncytial virus; set-up: scale not given: the % may be the effect or the level left; how it was run: as §2
[6] = Half life in Beagle dog at 0.3 mg/kg, iv measured after 0.03 to 24 hrs by UHPLC-TOF method; format: ADME, organism-based, Canis lupus familiaris; conditions: in vivo, time 0.03-24 hrs
How it was run: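 Dogs dosed IV as a suspension of amorphous solid. Serial blood at 2, 5, 15 min and 1, 2, 4, 8, 12, 24 h into heparinized tubes, centrifuged at 4 °C for 10 min at 3000g. Plasma snap-frozen and stored at −20 °C, then analysed by UHPLC-TOF.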

[7] = Intrinsic clearance in Sprague-Dawley rat liver microsomes preincubated followed by NADPH addition and measured up to 45 mins by LC-MS/MS analysis; format: ADME, Microsome
[8] = Clearance in Sprague-Dawley rat at 1 mg/kg, iv administered […] measured after 0.02 to 24 hrs by tandem liquid chromatography/mass spectrometry; format: ADME, organism-based; conditions: in vivo, time 0.02-24 hrs
[9] = test system: Respiratory syncytial virus; assay: Antiviral activity against Respiratory syncytial virus Memphis 37b infected in human HEp2 cells treated over 10 serial passages by plaque assay; format: functional, organism-based; conditions: HEp-2
[10] = test system: Respiratory syncytial virus; assay: Antiviral activity against Respiratory syncytial virus infected in human airway epithelial cells assessed as reduction in RSV titer at 10 nM preincubated for 2 hrs followed by viral infection and measured after 7 day post infection by luminescence assay relative to control; format: functional, HAE
How it was run: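 Primary HAE cells were differentiated for 61 days on type IV collagen-coated trans-well inserts (n = 3 cultures). Compound at 10 nM was given basolaterally for 2 h before apical inoculation with 4 × 10⁵ pfu of luciferase-expressing recombinant RSV. Apical virus titer was read by luminescence on days 7 and 8 post-infection and compared with untreated controls. Data are mean SD.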

[11] = Clearance in Sprague-Dawley rat at 50 mg/kg, po measured after 0.25 to 24 hrs by UHPLC-TOF method; format: ADME, organism-based; conditions: in vivo, time 0.25-24 hrs
[12] = Cmax in Sprague-Dawley rat at 10 mg/kg, po measured after 0.02 to 24 hrs by UHPLC-TOF method; format: ADME, organism-based; set-up: route oral, dose 10 mg/kg, time 0.02-24 hrs; conditions: in vivo
[13] = Half life in Sprague-Dawley rat liver microsomes preincubated followed by NADPH addition and measured up to 45 mins by LC-MS/MS analysis; format: ADME, Microsome
Human orthopneumovirus [14] = assay: Antiviral activity against Respiratory syncytial virus A Memphis 37b infected in human assessed as reduction in nasal mucus weight at 200 to 350 mg administered twice daily administered for 5 days; format: functional, organism-based; conditions: dose 200-350 mg, time 5.0 day
How it was run: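 Healthy adult volunteers aged 18–45, with low pre-existing RSV antibody levels, were challenged on day 0 with about 4 log10 PFU RSV-A Memphis 37b. After infection was confirmed, they were randomised to 200 mg, 350 mg or placebo twice daily for 5 days. Post hoc analysis compared mean daily nasal mucus weight with placebo.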

[15] = Intrinsic clearance in Beagle dog hepatocytes at 3 uM assessed per million cells measured up to 60 mins by LC-MS/MS analysis; format: ADME, cell-based, Canis lupus familiaris, Hepatocyte; conditions: read-out: CLH
[16] = Tmax in Sprague-Dawley rat at 10 mg/kg, po measured after 0.02 to 24 hrs by UHPLC-TOF method; format: ADME, organism-based; conditions: in vivo, 10 mg/kg, time 0.02-24 hrs
[17] = Intrinsic clearance in human liver microsomes preincubated followed by NADPH addition and measured up to 45 mins by LC-MS/MS analysis; format: ADME, Microsome
[18] = Cytotoxicity against African green monkey Vero cells by MTT assay; format: cell-based; conditions: chlorocebus sabaeus
How it was run: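 Viability was assessed by MTT after culture with compound at 0.01 nM to 100 μM, run in parallel with plaque reduction assays. Values are the average of at least two testing occasions.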

[19] = Induction of adverse effect in human infected with Respiratory syncytial virus A Memphis 37b assessed as nausea at 200 to 350 mg administered twice daily administered for 5 days; conditions: in vivo, 120 h, dose 200-350 mg, time 5 day
How it was run: (§3)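 Challenge study in healthy adults aged 18–45 inoculated with about 4 log10 PFU of RSV-A Memphis 37b. Dosing was 200 or 350 mg twice daily for 5 days after infection was confirmed. Adverse events were monitored daily. ECG, physical examination and urinalysis were done at prespecified time points.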

[20] = Thermodynamic solubility in PBS at 1 to 100 uM at pH 7.4 by HPLC-UV method; format: physicochemical; conditions: dose 1-100 µM, read-out: Therm_solubility
[21] = Induction of adverse effect in human infected with Respiratory syncytial virus A Memphis 37b assessed as diarrhea at 200 to 350 mg administered twice daily administered for 5 days; conditions: in vivo, 120 h, dose 200-350 mg, time 5 day; how it was run: as §3
[22] = Tmax in Sprague-Dawley rat at 50 mg/kg, po measured after 0.02 to 24 hrs by UHPLC-TOF method; format: ADME, organism-based; conditions: in vivo, time 0.02-24 hrs
[23] = Clearance in Beagle dog at 0.3 mg/kg, iv measured after 0.03 to 24 hrs by UHPLC-TOF method; format: ADME, organism-based, Canis lupus familiaris; conditions: in vivo, time 0.03-24 hrs

Question: With `NCc1ccc2c(c1)nc(CN1C(=O)C3(CC3)c3ccc(F)cc31)n2CCCC(F)(F)F` [SISUNATOVIR] as the compound, how does the pIC50 [1] read?
Answer: The pIC50 was 9.00.

Question: And the Cmax [2]?
Answer: Its Cmax is 74.2 ng/mL.

Question: And the Activity (Human orthopneumovirus [3])?
Answer: The Activity was “Active”.

Question: And the Activity (Salmonella typhimurium)?
Answer: Its Activity is “Not toxic”.

Question: What about the Activity (Human orthopneumovirus [4]) of the same compound?
Answer: Its Activity is 98%.

Question: What about the Activity (Human orthopneumovirus [5]) of the same compound?
Answer: Its Activity is 79%.

Question: And the half-life [6]?
Answer: The half-life was 12.3 h.

Question: What about the Microsomal intrinsic clearance [7] of the same compound?
Answer: The Microsomal intrinsic clearance was 17 µL/min.

Question: And the clearance [8]?
Answer: The clearance was 164 mL/min/kg.

Question: What about the pEC50 [9] of the same compound?
Answer: The pEC50 was 7.05.

Question: What about the “log(activity)” value [10] of the same compound?
Answer: The value was 2.3.

Question: What about the CL/F [11] of the same compound?
Answer: Its CL/F is 164 mL/min/kg.

Question: And the Cmax [12]?
Answer: The Cmax was 74.2 ng/mL.

Question: And the half-life [13]?
Answer: The half-life was 1.33 h.

Question: What about the Activity (Human orthopneumovirus [14]) of the same compound?
Answer: The Activity was “Active”.

Question: What about the hepatocyte CLint at 3 µM [15] of the same compound?
Answer: The hepatocyte CLint at 3 µM was 2.4 µL/min/1e6 cells.

Question: And the Tmax [16]?
Answer: Its Tmax is 2.7 h.

Question: And the “intrinsic clearance (CLint)” value [17]?
Answer: Its value is 44 µL/min.

Question: What about the CC50 [18] of the same compound?
Answer: Its CC50 is over 4000 nM.

Question: What about the Activity [19] of the same compound?
Answer: The Activity was “Toxic”.

Question: What about the solubility thermodynamic [20] of the same compound?
Answer: The solubility thermodynamic was 417 µM (≈ 186 µg/mL).

Question: What about the Activity [21] of the same compound?
Answer: Its Activity is “Toxic”.

Question: And the Tmax [22]?
Answer: Its Tmax is 5.3 h.

Question: And the clearance [23]?
Answer: The clearance was 17.8 mL/min/kg.
